Molecules are shown by their SMILES. A value given as a limit tells only on which side of the number the result lay.

The record followed here is ChEMBL document CHEMBL1123247, “Nucleoside conjugates. 7. Synthesis and antitumor activity of 1-beta-D-arabinofuranosylcytosine conjugates of ether lipids” (J Med Chem, 1986).

Assay [1] has as its system L1210. Kind of assay: Antitumor activity was determined against the ic implanted L1210 lymphoid leukemia in mice by percent median survival rate (treated/control) at 300 mg/kg (1 qd treatment schedule) dosage; 21.0/7.0. The format is functional, Mus musculus.
The test system of assay [2] is L1210. Put plainly: Antitumor activity was determined against the ic implanted L1210 lymphoid leukemia in mice by change in body weight at 300 mg/kg (1 qd treatment schedule) dosage.
The test system of assay [3] is L1210. Kind of assay: Antitumor activity was determined against the ic implanted L1210 lymphoid leukemia in mice by change in […] at 80 mg/kg (1-5qd treatment schedule) dosage. Format: functional, Mus musculus. In outline:
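DBA/2J mice, 6 per group (wt 26-32 g), inoculated ic with 1×10^5 L1210 cells on day 0. Dosing ip began 24 h after inoculation, with a sonicated solution or suspension in 0.9% NaCl containing 0.5% Tween-80, given over a range of doses. Animals were followed daily until death. Body weight change, median survival T/C, and %ILS = (T/C − 1) × 100 were computed from survivors per NCI protocols.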

In assay [4] the test system is L1210. Put plainly: Antitumor activity was determined against the ip implanted L1210 leukemia in mice by change in […] at 300 mg/kg (treatment of 1qd schedule) dosage. To be noted: route intraperitoneal. Format: functional, Mus musculus. In outline:
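DBA/2J mice, 6 per group (wt 23-28 g), inoculated ip with 1×10^6 L1210 cells on day 0. Treatment was given ip in 0.9% NaCl with 0.5% Tween-80, starting 24 h later. Weight change was taken on day 8. Mice were observed daily until death or 45 days. Median survival T/C and %ILS = (T/C − 1) × 100 came from survivors per NCI protocols, and 45-day survivors were counted.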

The subject of assay [5] is L1210. Kind of assay: Antitumor activity was determined against the ip implanted L1210 leukemia in mice by 45-day survivors in mice at 40 mg/kg (treatment of 1-5qd schedule) dosage. The format is functional, Mus musculus. To be noted: route intraperitoneal. Summed up: (§1)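 DBA/2J mice in groups of 6 (wt 23-28 g) were inoculated ip with 1×10^6 L1210 cells on day 0. Dosing was ip from 24 h, in 0.9% NaCl with 0.5% Tween-80 (conjugates sonicated), across a range of doses. Mice were observed daily until death or 45 days. Median T/C was computed from survivors per NCI protocols, and ILS = (T/C − 1)×100.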

Assay [6] deals with L1210. Put plainly: Antitumor activity was determined against the ic implanted L1210 lymphoid leukemia in mice by range in survival days at 500 mg/kg (treatment of 1qd schedule) dosage; Range is 18-23.
Assay [7] has as its system L1210. Kind of assay: Antitumor activity against ip implanted L1210 leukemia in mice expressed as active dose range (1 qd treatment schedule) required to produce increase in life span by >25% was determined; Range is 300-400. The format is functional, Mus musculus. Summed up:
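DBA/2J mice, groups of 6 (23-28 g), were inoculated ip with 1 × 10^6 L1210 cells on day 0. Dosing was ip from 24 h, in 0.9% NaCl with 0.5% Tween-80 (sonicated solution or suspension). Mice were observed daily until death or day 45. Median survival T/C followed NCI protocols, and ILS = (T/C − 1) × 100. Active range means doses giving ILS ≥25%; optimal dose means greatest ILS.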

In assay [8] the test system is L1210. Put plainly: Antitumor activity was determined against the ip implanted L1210 leukemia in mice by percent increase in life span at 80 mg/kg (treatment of 1-5qd schedule) dosage. Particulars: route intraperitoneal. Format: functional, Mus musculus. Summed up:
as §1

The subject of assay [9] is L1210. Kind of assay: Antitumor activity against ic implanted L1210 lymphoid leukemia in mice expressed as active dose range (1, 5, 9qd treatment schedule) required to produce increase in life span by >25% was determined; Range is 100-167. Format: functional, Mus musculus. In outline:
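DBA/2J mice, groups of 6 (26-32 g), got 1 × 10^5 L1210 cells ic on day 0. Dosing was ip starting 24 h later, as a sonicated solution or suspension in 0.9% NaCl with 0.5% Tween-80, over a wide dose range. Mice were followed daily until death. Median survival T/C was taken from survivors per NCI protocols, and ILS = (T/C − 1) × 100. Active range means doses giving ILS ≥25%; optimal dose means greatest ILS.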

For assay [10], the system named is P388. Kind of assay: Antitumor activity was determined against the ip implanted P388 leukemia in mice by percent median survival rate (treated/control) at 60 mg/kg (treatment of 1-5qd schedule) dosage; >45.0/11.0. The format is functional, Mus musculus. Particulars: route intraperitoneal.
For assay [11], the system named is L1210. Put plainly: Antitumor activity was determined against the ic implanted L1210 lymphoid leukemia in mice by range in survival days at 167 mg/kg (treatment of 1, 5, 9qd schedule) dosage; Range is 14-22. The format is functional, Mus musculus.
Assay [12] deals with P388. Put plainly: Antitumor activity was determined against the ip implanted P388 leukemia in mice by 45-day survivors in mice at 60 mg/kg (treatment of 1-5qd schedule) dosage. The format is functional, Mus musculus. Particulars: route intraperitoneal. In outline:
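DBA/2J mice, 23-33 g, in groups of 6, were inoculated ip with 1×10^6 P388 cells on day 0. Dosing was ip from 24 h on the stated schedules, in 0.9% NaCl with 0.5% Tween-80 (sonicated solution or suspension). Survival was followed daily until death or 45 days. Median T/C was calculated from survivors per NCI protocols, with ILS = (T/C − 1) × 100.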

Assay [13] has as its system P388. Kind of assay: Antitumor activity was determined against the ip implanted P388 leukemia in mice by percent median survival rate (treated/control) at 133 mg/kg (treatment of 1,5,9qd schedule) dosage; Range is >45.0/11.0. To be noted: route intraperitoneal.
In the next assay the test system is L1210 leukemia (mouse). Kind of assay: Antitumor activity was determined against the ic implanted L1210 lymphoid leukemia in mice by percent median survival rate (treated/control) at 500 mg/kg (treatment of 1qd schedule) dosage; 23.0/7.0.
Assay [14] deals with L1210. Put plainly: Antitumor activity was determined against the ic implanted L1210 lymphoid leukemia in mice by percent increase in life span at 500 mg/kg (treatment of 1qd schedule) dosage.
For assay [15], the system named is P388. Kind of assay: Antitumor activity against ip implanted P388 leukemia in mice expressed as active dose range (1,5,9qd treatment schedule) required to produce increase in life span by >25% was determined; Range is 67-133. The format is functional, Mus musculus. Summed up: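 P388 leukemia: 1 × 10^6 cells were given ip on day 0 to DBA/2J mice, groups of 6 (23-33 g). Treatment was ip from 24 h after inoculation, vehicle 0.9% NaCl with 0.5% Tween-80. Mice were observed daily until death or 45 days. Median survival T/C was calculated from survivors per NCI protocols, and ILS = (T/C − 1) × 100. Active range means doses giving ILS ≥25%; optimal dose means greatest ILS.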

Assay [16] concerns P388. Kind of assay: Antitumor activity was determined against the ip implanted P388 leukemia in mice by range in survival days at 60 mg/kg (1-5qd treatment schedule) dosage; 21-24. Format: functional, Mus musculus. To be noted: route intraperitoneal.
In assay [17] the test system is L1210. Kind of assay: Antitumor activity was determined against the ip implanted L1210 leukemia in mice by percent median survival rate (treated/control) at 200 mg/kg (treatment of 1-5qd schedule) dosage; 17.0/7.0. Particulars: route intraperitoneal. The format is functional, Mus musculus. In outline:
as §1

On to `CCCCCCCCCCCCCCCC(=O)OC[C@H](COP(=O)(O)OP(=O)(O)OC[C@H]1O[C@@H](n2ccc(N)nc2=O)[C@@H](O)[C@@H]1O)OC(=O)CCCCCCCCCCCCCCC`, for which, in the assay on L1210 [1], the median survival time turned out to be 21 days. Besides, the Weight change in the assay with L1210 [2] is -0.88 g mouse-1; in the assay with L1210 [3], -5.24 g mouse-1; with L1210 [4] it was -0.62 g mouse-1. Also, the Survivors in the assay on L1210 [5] came out at 1.

Turning to `CCCCCCCCCCCCCCCCOCC(COP(=O)(O)OP(=O)(O)OC[C@H]1O[C@@H](n2ccc(N)nc2=O)[C@@H](O)[C@@H]1O)OC(=O)CCCCCCCCCCCCCCC` (mixture of isomers), the figures for the Range with L1210 [6] and with L1210 [11] were 18 and 14, respectively. The Active dose range is 300 mg/kg/day in the assay with L1210 [7], 100 mg/kg/day in the assay with L1210 [9] and 67 mg/kg/day with P388 [15]. Further, the ILS was 264 in the assay with L1210 [8] and 229 in the assay with L1210 [14]. In addition, the values for the T/C with P388 [10], in the assay with P388 [13] and with L1210 leukemia (mouse) were above 45%, above 45% and 23%, respectively. For the same compound, the Survivors with P388 [12] was determined as 6.

`CCCCCCCCCCCCCCCCCCOCC(COP(=O)(O)OP(=O)(O)OC[C@H]1O[C@@H](n2ccc(N)nc2=O)[C@@H](O)[C@@H]1O)OC(=O)CCCCCCCCCCCCCCC` (mixture of isomers): the Range with P388 [16] was determined as 21.

`Nc1ccn([C@@H]2O[C@H](CO)[C@@H](O)[C@@H]2O)c(=O)n1` [CYTARABINE]: the median survival time in the assay on L1210 [17] is 17 days.

The term T/C denotes the result in the treated group divided by that in the control group, in per cent.
